Screens: PubChem BioAssay, The Scripps Research Institute Molecular Screening Center
LEDGF integ inh = blockers of LEDGF/p75-dependent integrase strand transfer – biochemical, TR-FRET, high throughput, primary screen; TR-FRET IN-LEDGF/p75 DNA integration, Eu/Cy5; HIV-1 integrase (with human LEDGF/p75); actives 0.64% (n = 370,000); inhibition, % at 3.7 µM;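 active = inhibition above the screen-wide mean plus 3 SD, cut at about 13% in these data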;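 note: signal is the Cy5 over europium emission ratio at 671 and 618 nm; 0% = plate median of compound wells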
SIAE primary = human SIAE inhibitors, primary screen, biochemical, fluorescence polarization, FP-Rh probe, 1536-well HTS. actives 0.69% (n = 370,000). Sialate O-acetylesterase (Homo sapiens), Q9HAT2. AID 1053197, 2014. SIAE FP-Rh probe binding. inhibition, % at 9.66 µM;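 active = inhibition above a cutoff: mean of compounds within the control limits plus 3 SD of those, cut at about 17% in these data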;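 note: 0% = plate median of compound wells and 100% = probe without SIAE protein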
PRMT1 FP inh = PRMT1 methyltransferase inhibitors, primary screen, biochemical, fluorescence polarization. recombinant PRMT1, activity-based probe fluorescence polarization. inhibition, % at 2.79 µM. actives 1.3% (n = 370,000). AID 652257, 2013. Protein arginine N-methyltransferase 1 (Homo sapiens), Q99873;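 active = inhibition above about 21% made by adding two undisclosed values, limit read from the data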
TDP2 absorb = human TDP2 enzyme inhibitors, primary screen, biochemical, epi absorbance, recombinant enzyme | inhibition, % at 12.8 µM | AID 720702, 2013 | T5PNP hydrolysis, p-nitrophenol absorbance 415 nm | Tyrosyl-DNA phosphodiesterase 2 (Homo sapiens), O95551 | actives 0.34% (n = 370,000);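 active = inhibition above the mean of all tested compounds plus 3 SD, set per campaign, cut at about 25% in these data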;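 note: 0% = DMSO with enzyme and 100% = buffer with substrate but no TDP2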
Target sequence (O95551 whole entry, looked up): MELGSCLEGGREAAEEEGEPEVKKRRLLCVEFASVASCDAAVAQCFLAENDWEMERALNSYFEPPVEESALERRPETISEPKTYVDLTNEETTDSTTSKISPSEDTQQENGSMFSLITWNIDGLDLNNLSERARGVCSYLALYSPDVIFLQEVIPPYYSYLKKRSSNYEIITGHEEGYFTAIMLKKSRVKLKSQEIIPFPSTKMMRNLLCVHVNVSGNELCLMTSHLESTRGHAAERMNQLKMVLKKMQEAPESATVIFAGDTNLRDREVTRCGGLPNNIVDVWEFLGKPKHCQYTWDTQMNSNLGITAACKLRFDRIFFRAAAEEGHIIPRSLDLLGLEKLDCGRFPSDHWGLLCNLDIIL
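Material: recombinant human TDP2; quantity: TDP2 enzyme at 120 nM final; medium: Tris-HCl pH 7.5 with MgCl2; compound: single concentration, 12.8 µM nominal, with 1% DMSO; incubation: 2 h enzyme incubation at 37 °C; signal: epi absorbance; measure: percent inhibition; benchmarks: high control without enzyme, low control DMSO plus TDP2; repeats: singlicate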
UHRF1 binding = UHRF1 methylated DNA binding inhibitors, primary screen, counter-screen for MBD2 inhibitor project, biochemical, TR-FRET, human UHRF1, single concentration | actives 0.75% (n = 370,000) | AID 687016, 2013 | inhibition, % at 4.4 µM | UHRF1 binding to methylated oligo | E3 ubiquitin-protein ligase UHRF1 (Homo sapiens), Q96T88; in the data active = inhibition above about 21%;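 note: UHRF1 SRA domain binding a hemimethylated CpG hairpin DNA probe; 0% = median of test compound wells and 100% = reference inhibitor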
MBD2 inh = inhibitors of MBD2 binding to methylated DNA, primary screen, biochemical, TR-FRET, DNA-binding domain, human; AID 686964, 2013; Methyl-CpG-binding domain protein 2 (Homo sapiens), Q9UBB5; actives 0.31% (n = 370,000); MBD2 binding to methylated oligonucleotide; inhibition, % at 4.4 µM; in the data active = inhibition above about 13%
IN multimer up = HIV-1 IN multimer formation enhancers, counter-screen for LEDGF/p75 integration inhibitor project, biochemical, TR-FRET; shares compounds with LEDGF integ inh; activation, % at 7.7 µM; actives 17% (n = 2,000); TR-FRET HIV-1 integrase multimerization; in the data active = activation above about 8.9%
TR-FRET interf = TR-FRET optical interference artefacts, confirmation, artefact control for LEDGF/p75-dependent integration inhibitor project, biochemical, HIV-1 IN multimerization. shares compounds with LEDGF integ inh. TR-FRET optical interference counterscreen. inhibition, % at 7.7 µM. 2,000 tested, under 10 active. AID 1053135, 2014;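 active = inhibition above the mean over all tested compounds plus 3 SD, which no compound reached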;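 note: 0% = integrase with antibodies and DMSO and 100% = antibodies without integrase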
IN-LEDGF confirm = inhibitors of HIV-1 IN-LEDGF/p75 DNA integration, confirmation, biochemical, TR-FRET; shares compounds with LEDGF integ inh; TR-FRET LEDGF/p75-dependent HIV-1 integration; inhibition, % at 3.7 µM; actives 36% (n = 2,000); AID 1053136, 2014; in the data active = inhibition above about 14%
An asterisk follows results filed as active; / = no result given. Compounds with a hit are over-represented: about 3.3% of the library has one in this group of screens.

SMILES	LEDGF integ inh	SIAE primary	PRMT1 FP inh	TDP2 absorb	UHRF1 binding	MBD2 inh	IN multimer up	TR-FRET interf	IN-LEDGF confirm
CCOC(=O)c1c(NC(=O)CSc2nnc(CNC(=O)c3ccco3)n2C)sc2c1CCC2	60*	-6	0	-19	4	-5	-1	3	-3
COc1ccc(C(C#N)CC(=O)c2ccc(OCc3ccccc3)c(OC)c2)cc1OC (stereo not drawn)	60*	-9	5	-5	3	1	-2	8	-5
Cc1cccc(NC(=S)NC2CC3CCCC(C2)N3Cc2ccco2)c1 (stereo not drawn)	3	11	-1	7	1	1	/	/	/
O=C(Cn1cnc2ccccc2c1=O)N1CCN(C(=O)C2CCCO2)CC1 (stereo not drawn)	-3	0	7	3	2	1	/	/	/
C=CCNC(=S)N/N=C(\C)c1ccc(OC)cc1	16*	5	4	-2	27*	10	1	-4	-10
Cc1ccc(Cc2c(-c3ccco3)nc3c4ccccc4ccn23)cc1	-1	-5	20	4	15	1	/	/	/
N/C(Cc1ccc(Cl)cc1Cl)=N\OC(=O)c1ccccc1F	-1	2	4	-5	9	0	/	/	/
Nc1ccc(-n2nc3ccccc3n2)cc1	2	-2	-2	10	-3	-4	/	/	/
CCn1c(SCC(=O)NN=Cc2cccc(OCc3ccccc3)c2)nnc1-c1ccc(OC)c(OC)c1	2	-2	-3	-12	-4	1	/	/	/
CCOC(=O)C(C)Sc1ccc2nnc(-c3ccc(F)cc3)n2n1 (stereo not drawn)	15*	-4	1	-4	-1	-2	4	-19	3
Cc1ccc(NC(=O)CNCC2CCCCC2)cc1S(=O)(=O)N(C)C	32*	6	0	7	-1	3	0	1	-15
O=C(Nc1cccc2cccnc12)c1cccnc1	1	1	-3	3	-5	-1	/	/	/
O=[N+]([O-])c1ccc(Cn2ccc3ccc(-c4ccc5ccn(Cc6ccccc6)c5c4)cc32)cc1	-4	-4	7	6	0	0	/	/	/
COc1ccc(S(=O)(=O)N(CC(=O)Nc2ccc(S(=O)(=O)N3CCOCC3)cc2)c2ccccc2)cc1	20*	-18	-1	2	-2	3	1	-2	1
O=C(COC(=O)C1CCN(S(=O)(=O)c2ccc3c(c2)OCCO3)CC1)NC1CCS(=O)(=O)C1 (stereo not drawn)	81*	1	2	-3	1	1	0	1	1
CN1C2CCC1/C(=C/c1cccn1C)C(=O)/C2=C\c1cccn1C	14*	-19	10	10	-7	-9	0	0	-3
Cc1cc(SCC(=O)NCCN2C(=O)CSC2=O)nc2c(C)cccc12	23*	0	2	4	2	2	6	-30	1
c1ccc(C2Nc3cccc4cccc(c34)N2)cc1	6	10	8	-3	-8	-8	/	/	/
Cc1nc(C)c(-c2csc(Nc3ccccn3)n2)s1	-4	-1	3	3	1	3	/	/	/
Cc1cc2c(NC(=O)Nc3ccc(C(F)(F)F)cc3)cccc2nn1	30*	-25	-1	23	4	-8	8	-28	6
CC1(c2nnc(Cc3ccccc3)o2)CC(c2cccnc2)=NO1 (stereo not drawn)	92*	4	0	5	6	-2	0	0	-1
Cc1ccccc1CN1CCCCC(NC(=O)c2ccc(COc3ccccc3)cc2)C1=O (stereo not drawn)	-2	-8	1	7	2	2	/	/	/
COc1ccccc1N1C(=N)S/C(=C\c2ccc(-c3ccccc3C(=O)O)o2)C1=O	0	1	3	11	2	-2	/	/	/
CC(=O)N1CCc2cc3nc(C)cc(C)c3cc21	52*	2	-3	1	2	2	1	-3	-5
Cc1ccc(-n2c(SCC(=O)Nc3ccc(S(=O)(=O)Nc4cc(C)nc(C)n4)cc3)nnc2-c2cccs2)cc1	2	5	5	6	1	-6	/	/	/
SMILES	LEDGF integ inh	SIAE primary	PRMT1 FP inh	TDP2 absorb	UHRF1 binding	MBD2 inh	IN multimer up	TR-FRET interf	IN-LEDGF confirm
C=CCN(c1ccccc1Cl)S(=O)(=O)c1cccc(C(=O)NCCc2ccc(OC)cc2)c1	90*	-4	-1	9	-1	-3	-1	2	-9
N#CCC[C@@H]1CC[C@]2(CCCN(S(=O)(=O)C3CCCCC3)C2)O1	1	-2	-3	4	-1	-3	/	/	/
COC(=O)[C@]1(C)N[C@H](CN(C)S(=O)(=O)c2ccc(OC(F)(F)F)cc2)[C@@H]2C(=O)N(Cc3ccccc3)C(=O)[C@@H]21	15*	-3	1	0	-2	-4	0	1	-4
Cc1ccc(-c2ccc(=O)n(CC(=O)NCCCN3CCCCC3C)n2)cc1 (stereo not drawn)	24*	1	0	-14	1	2	0	-1	-2
CCOC(=O)c1ccc(NC(=O)Nc2ccc(OC)c(OC)c2)cc1	-3	15	-1	10	0	1	/	/	/
O=S(=O)(Nc1ccc(N=Nc2ccccc2)cc1)c1ccccc1	1	8	-2	7	-3	2	/	/	/
NNC(=O)c1cc(O)c(O)c(O)c1	61*	6	18	-1	29*	10	39*	-197	63*
CCOC(=O)C1CN(S(=O)(=O)c2ccc(OC)cc2)c2cc(CC(=O)OC)ccc2O1 (stereo not drawn)	-1	-4	3	-1	0	2	/	/	/
